Experimental data from ChEMBL document CHEMBL4610015, “Scaffold-hopping identifies furano[2,3-d]pyrimidine amides as potent Notum inhibitors” (Bioorg Med Chem Lett, 2020).

Legend:
[1] = molecular target: T1, Palmitoleoyl-protein carboxylesterase NOTUM (Homo sapiens, UniProt Q6P988, C330S); assay type: cell-based
[2] = Apparent permeability across basolateral to apical membrane in dog MDCK-MDR1 cells; assay type: ADME, cell-based, Canis lupus familiaris
[3] = Efflux ratio of apparent permeability in dog MDCK-MDR1 cells; assay type: ADME, cell-based, Canis lupus familiaris
[4] = Intrinsic clearance in mouse liver microsomes; assay type: ADME, Microsome; settings: read-out: CLH
[5] = Apparent permeability across apical to basolateral membrane in dog MDCK-MDR1 cells; assay type: ADME, cell-based, Canis lupus familiaris
[6] = Stability of the compound in citrate buffer at pH 4 measured up to 24 hrs by UPLC-MS analysis; assay type: physicochemical; settings: pH 4, 24 h
In short: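 Incubated in 0.1 M citrate buffer at pH 4 and sampled at several time points up to 24 h. The parent amide was monitored by UPLC-MS.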

[7] = molecular target: T1, Palmitoleoyl-protein carboxylesterase NOTUM; assay type: ADME, cell-based; settings: 72 h

T1 sequence (Q6P988 20-496 C330S limits assumed): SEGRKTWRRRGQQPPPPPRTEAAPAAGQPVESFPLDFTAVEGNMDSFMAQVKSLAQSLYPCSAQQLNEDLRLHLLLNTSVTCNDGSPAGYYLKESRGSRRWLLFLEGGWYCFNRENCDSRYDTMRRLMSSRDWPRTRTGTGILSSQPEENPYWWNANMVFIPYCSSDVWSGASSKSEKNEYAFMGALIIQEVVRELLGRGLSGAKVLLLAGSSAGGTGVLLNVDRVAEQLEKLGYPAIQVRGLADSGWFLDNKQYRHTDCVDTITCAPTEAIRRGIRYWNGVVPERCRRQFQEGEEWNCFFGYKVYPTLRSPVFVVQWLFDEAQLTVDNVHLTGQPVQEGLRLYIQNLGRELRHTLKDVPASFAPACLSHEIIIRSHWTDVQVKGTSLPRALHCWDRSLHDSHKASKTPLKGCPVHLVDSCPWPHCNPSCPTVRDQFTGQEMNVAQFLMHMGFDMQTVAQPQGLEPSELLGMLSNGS

SMILES | IC50 [1] [nM] | Papp B→A [2] [×10⁻⁶ cm/s] | efflux ratio [3] | microsomal CLint [4] [µL/min/mg] | Papp A→B [5] [×10⁻⁶ cm/s] | Stability [6] | Stability [7]
Cc1sc2ncnc(SCC(=O)O)c2c1Cl | 3 |  |  |  |  |  | 
O=C(CSc1ncnc2c(C3CC3)c(Cl)sc12)N1CCn2cnnc2C1 | 1.1 | 93 | 98 | 29 | 0.95 |  | 
O=C1CN(C(=O)CSc2ncnc3c(C4CC4)c(Cl)sc23)CCN1 |  | 65 | 8.2 | 24 | 7.9 |  | 
Cc1sc2ncnc(SCC(=O)N3CCn4cnnc4C3)c2c1Cl |  |  |  |  |  | Stable | Stable
O=C1CN(C(=O)CSc2ncnc3c(C4CC4)c(Cl)sc23)CN1 |  | 14 | 3.7 | 19 | 3.8 |  | 
O=C(CSc1ncnc2c(C3CC3)c(Cl)sc12)N1CCOCC1 |  | 38 | 0.95 | > 500 | 40 |  | 
Cc1sc2ncnc(SCC(=O)N3CC(=O)N(C)C3)c2c1Cl |  |  |  |  |  | Stable | Stable
